CDK5 p35 inh = inhibitors of human CDK5/p35 kinase, primary screen, biochemical, single concentration; Cyclin-dependent kinase 5 (Homo sapiens) + Cyclin-dependent kinase 5 activator 1 (Homo …; Recombinant CDK5/p35, ADP-Glo luminescence, 60 min; inhibition, % at 10 µM; hit rate 0.01% among 330,000; AID 488839, 2010;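 active means highest replicate inhibition of at least 50% and at least 75% of replicates reaching 50%; inconclusive means only one of the two criteria met; inactive means both criteria failed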;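 further: plate controls were DMSO neutral control for no effect and GW8510 at 10 µM for full effect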
Statin myotox sup = suppressors of statin myotoxicity in C2C12 myotubes, primary screen, cell-based, single point, plate reader; rescue of ATP level, % at 7.49 µM; hit rate 0.78% among 330,000; C2C12 myotubes + simvastatin, ATP luminescence, 48 h; scaled: DMSO 0, geranylgeraniol control 100;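 active means mean ATP rescue above about 67%, or every replicate alone reaching that limit, limit read from the data, passing the limit was not always enough; inconclusive means no clear call, values can overlap the other calls; inactive means mean under the limit and some replicate under it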;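 further: myotubes were challenged with 10 µM simvastatin during compound exposure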
CAL PDZ FP-1 = untagged CAL PDZ binding inhibitors, primary screen, biochemical, fluorescence polarization, HTS. Golgi-associated PDZ and coiled-coil motif-containing protein (Homo sapiens), Q9HD26. purified CAL PDZ, TMR-peptide fluorescence polarization, 1 h. inhibition, % at 24.9 µM. hit rate 0.92% among 300,000;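 active means mean inhibition of at least 30% with at least half of replicates also reaching 30%; inconclusive means no clear call, values can overlap the other calls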;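 further: 0% = DMSO neutral control and 100% = excess unlabeled competitor peptide PRC23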
CAL PDZ FP-2 = CAL PDZ peptide-binding inhibitors, primary screen, biochemical, fluorescence polarization, Cer-tagged CAL PDZ, HTS | AID 504414, 2011 | Golgi-associated PDZ and coiled-coil motif-containing protein (Homo sapiens), Q9HD26 | hit rate 0.02% among 330,000 | inhibition, % at 20 µM | purified CAL PDZ, TMR-peptide fluorescence polarization, 1 h;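 active means highest replicate inhibition of at least 40%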;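 further: plate controls were DMSO neutral control wells for no effect and unlabeled competitor peptide control wells for full effect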
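Assay system – tagged CAL PDZ protein CerCALP, purified · Timing – 1 h at RT · Compound – single point, 20 µM · Measured by – fluorescence polarization from S- and P-plane intensities, G-factor corrected · Evaluation – inhibition from polarization loss · Probe or stimulus – TMR reporter peptide T*-PRC34 · Buffer or medium – pH 7.4 phosphate-saline buffer, reducing agent, detergent, IgG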
dFosB activator = activators of delta FosB homodimer, primary screen, biochemical, fluorescence polarization, TAMRA-CDK5 oligo, single point; purified delta FosB; percent of positive-control signal above neutral wells; activation, % at 25 µM; hit rate 0.99% among 340,000;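 active means mean activation above about 17%, with every replicate also reaching it, limit read from the data, passing the limit was not always enough; inconclusive means only one of the two conditions met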
Target sequence (P13346 whole entry, looked up): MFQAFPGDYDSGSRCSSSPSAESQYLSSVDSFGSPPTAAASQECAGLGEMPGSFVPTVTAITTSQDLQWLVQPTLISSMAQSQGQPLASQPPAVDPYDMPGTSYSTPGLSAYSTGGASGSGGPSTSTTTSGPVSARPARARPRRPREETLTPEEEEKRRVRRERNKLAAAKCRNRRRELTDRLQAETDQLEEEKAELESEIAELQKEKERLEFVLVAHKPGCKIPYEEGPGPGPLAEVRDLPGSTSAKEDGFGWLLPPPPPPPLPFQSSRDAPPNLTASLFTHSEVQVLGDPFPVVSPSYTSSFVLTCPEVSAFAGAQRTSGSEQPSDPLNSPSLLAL
S100A4 inh HTS = inhibitors of S100A4-myosin IIA peptide binding, primary screen, biochemical, fluorescence polarization, TAMRA-MyoIIA peptide. AID 652163, 2013. inhibition, % at 10.7 µM. Protein S100-A4 (Homo sapiens), P26447. hit rate 0.14% among 360,000;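 active means mean inhibition of at least 70% across replicates, with every replicate also reaching that level; inconclusive means mean inhibition reaches 70% but some replicates fall short; inactive means mean inhibition below 70%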
Target sequence (P26447 whole entry, looked up): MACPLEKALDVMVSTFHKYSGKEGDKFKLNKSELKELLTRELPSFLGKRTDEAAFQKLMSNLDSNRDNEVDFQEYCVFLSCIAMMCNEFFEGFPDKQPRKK
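Material: S100A4 monomer (human). Medium: Calcium-containing HEPES buffer, pH 7.2. Probe or stimulus: labelled myosin peptide probe, 5 nM. Compound dosing: one concentration per compound. Timing: polarization read 5 min after assay mix addition, stable 5–60 min. Benchmarks: DMSO as neutral control, TFP as positive control.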
Active calls of the source: *. The list is not random: actives were taken first. Their share in the collection is about 2%.

Screening CCN(CC)c1ccc(C(=S)N2CCN(c3ccccc3)CC2)cc1 returned CDK5 p35 inh 0, Statin myotox sup 80*, CAL PDZ FP-1 -2, CAL PDZ FP-2 -2 and dFosB activator -7.
For COc1ccc(OCC(=O)NCCCn2ccnc2)cc1 the results were CDK5 p35 inh 0, Statin myotox sup 11, CAL PDZ FP-1 0, CAL PDZ FP-2 -1, dFosB activator -2 and S100A4 inh HTS -13.
C=C(C)CCC(C)N1CCC(n2nccc2NC(=O)CCCc2ccccc2)CC1 (stereo unspecified) was read as CDK5 p35 inh -2, Statin myotox sup 1, CAL PDZ FP-1 42*, CAL PDZ FP-2 1, dFosB activator -8 and S100A4 inh HTS -23.
Screening Cc1ccc(OC(=O)Nc2ccccc2)cc1 returned CDK5 p35 inh -5, Statin myotox sup 0, CAL PDZ FP-1 -1, CAL PDZ FP-2 0, dFosB activator 3 and S100A4 inh HTS -5.
COc1cc(CC(=O)OCC(=O)c2c[nH]c3ccccc23)cc(OC)c1OC was read as CDK5 p35 inh 0, Statin myotox sup -12, CAL PDZ FP-1 4, CAL PDZ FP-2 0, dFosB activator -5 and S100A4 inh HTS 0.
Cc1nc(NC(=O)COC(=O)C2CC3CCCC(C2)C3=O)c(Cl)cc1Cl (stereo unspecified) was read as CDK5 p35 inh 0, Statin myotox sup 2, CAL PDZ FP-2 -1, dFosB activator -2 and S100A4 inh HTS -3.
`Cc1ccc(S(=O)(=O)N2CCC(NC(=O)C3CCCCC3)CC2)cc1` gave CDK5 p35 inh -8, Statin myotox sup -3, CAL PDZ FP-1 0, CAL PDZ FP-2 -2, dFosB activator -2 and S100A4 inh HTS -1.
`Nc1nc(NCCCN2CCOCC2)nc(Nc2cccc(Cl)c2)c1[N+](=O)[O-]` gave CDK5 p35 inh 0, CAL PDZ FP-1 4, CAL PDZ FP-2 -1, dFosB activator 63* and S100A4 inh HTS -3.
CCOC(=O)C1C(c2cccc(F)c2)NC(=S)NC1(O)C(F)(F)F (stereo unspecified) was read as CDK5 p35 inh 2, Statin myotox sup 98*, CAL PDZ FP-1 -3, CAL PDZ FP-2 -1 and dFosB activator 2.
Screening CC12CCC(=O)N1C(C(=O)N1CCN(c3cccc(Cl)c3)CC1)CS2 (stereo unspecified) returned CDK5 p35 inh 1, Statin myotox sup 1, CAL PDZ FP-1 80*, CAL PDZ FP-2 0, dFosB activator -1 and S100A4 inh HTS 2.
`C=C(C)CCOC(=O)C(CC(=O)O)NCc1ccco1` (stereo unspecified) gave CDK5 p35 inh 0, Statin myotox sup 1, CAL PDZ FP-1 49*, CAL PDZ FP-2 4, dFosB activator 0 and S100A4 inh HTS -1.
Screening CCCN(C)C[C@H]1Oc2cc(-c3ccccc3C)ccc2S(=O)(=O)N([C@@H](C)CO)C[C@H]1C returned Statin myotox sup -5.
Screening O=C(C[C@@H]1C=C[C@H](NC(=O)CCN2CCCCC2)[C@@H](CO)O1)Nc1nccs1 returned Statin myotox sup -4 and S100A4 inh HTS 2.
Screening O=C(CCCc1nc(-c2ccc(Cl)cc2)no1)NC1CCCC1 returned CDK5 p35 inh 1, Statin myotox sup -6, CAL PDZ FP-1 74*, CAL PDZ FP-2 -1, dFosB activator -2 and S100A4 inh HTS 0.
Screening COc1cc(NC(=O)Cc2cccs2)ccc1-n1cnnn1 returned CDK5 p35 inh 2, Statin myotox sup 94*, CAL PDZ FP-1 -1, CAL PDZ FP-2 -1 and dFosB activator -8.
Cc1cc(C)c(C)c(S(=O)(=O)N2CCN(c3ccccn3)CC2)c1C was read as CDK5 p35 inh -1, Statin myotox sup 3, CAL PDZ FP-1 -5, CAL PDZ FP-2 -3, dFosB activator -6 and S100A4 inh HTS -2.
`CCOC(=O)C1(C)NC(c2cc(OC)c(OC)c(OC)c2)C2C(=O)N(CC)C(=O)C21` (stereo unspecified) gave CDK5 p35 inh 1, Statin myotox sup 2, CAL PDZ FP-1 67*, CAL PDZ FP-2 -1 and dFosB activator 0.
CC1(C)CC(=O)C(C=NCCN2CCN(C(=S)Nc3ccc(F)cc3)CC2)=C(O)C1 was read as CDK5 p35 inh 1, Statin myotox sup 65*, CAL PDZ FP-1 5, CAL PDZ FP-2 -2 and dFosB activator -1.
`Cc1ccc(NC(=O)c2cc3cccc([N+](=O)[O-])c3[nH]2)cc1` gave CDK5 p35 inh 1, CAL PDZ FP-1 67*, CAL PDZ FP-2 -1, dFosB activator 11 and S100A4 inh HTS 1.
COc1ccc(-c2csc(Cc3nnc(N4CCOCC4)n3-c3ccccc3)n2)cc1OC was read as CDK5 p35 inh -1, CAL PDZ FP-1 -2, dFosB activator -7 and S100A4 inh HTS -6.
CSc1cccc(CN2CCC(CO)(Cc3ccccc3)CC2)c1 was read as CDK5 p35 inh 2, CAL PDZ FP-1 -1, CAL PDZ FP-2 -1, dFosB activator -3 and S100A4 inh HTS 0.
`Cc1ccc(NC(=O)C(=O)NCc2ccc(/C=C(/C#N)C(=O)NCc3cccnc3)o2)cc1` gave CDK5 p35 inh -1, Statin myotox sup 7, CAL PDZ FP-1 0, CAL PDZ FP-2 0 and dFosB activator -18.
C=CCc1cccc(/C=N/NC(=O)c2ccc3nc[nH]c3c2)c1O was read as CDK5 p35 inh -2, Statin myotox sup 4, CAL PDZ FP-1 -3, CAL PDZ FP-2 -7, dFosB activator 19* and S100A4 inh HTS 4.
`COc1ccc(OC)c(C(=O)COC(=O)c2cccnc2SC)c1` gave CDK5 p35 inh 2, Statin myotox sup 21, CAL PDZ FP-1 35*, CAL PDZ FP-2 -2, dFosB activator -20 and S100A4 inh HTS -2.
For Cc1ccc(NC(=O)c2sccc2-n2cccc2)c(Cl)c1 the results were CDK5 p35 inh -4, CAL PDZ FP-1 0, CAL PDZ FP-2 -2, dFosB activator 3 and S100A4 inh HTS 1.
`COc1ccc(NC(=O)N(C)C[C@H]2Oc3ccc(NC(=O)C4CCCCC4)cc3CC(=O)N([C@H](C)CO)C[C@@H]2C)cc1` gave Statin myotox sup -11 and S100A4 inh HTS 2.

Screening data: PubChem, Broad Institute
